# Measurements taken from PubChem BioAssay AID504383 (The Scripps Research Institute Molecular Screening Center, 2011).
# In all, about 2,500 compounds went through this assay and about 1,200 (48%) were called active.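 The calls were made as follows: active = mean activation above the low control average plus 3 SD, as set in the primary screen (cut at about 12% in these data); inactive = the rest.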 The set was probably picked from earlier hits. The list shows a part of the results.
# Molecular target: Troponin I, cardiac muscle (Homo sapiens) + Troponin T, cardiac muscle (Homo sapiens) + Troponin C, slow skeletal and cardiac muscles (Homo sapiens) (UniProt P19429+P45379+P63316)
# Assay: cardiac RTF calcium sensitivity activators, confirmation, biochemical, IANBD-TnC fluorescence, triplicate (AID 504383);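 also: 0% = DMSO at 0.472 mM calcium and 100% = DMSO at 2.9 mM calcium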
# Details: IANBD-labeled cardiac RTF, Ca2+ sensitivity fluorescence; at 7.2 µM; active compounds read high; scaled from EC20 to saturating calcium; tested at EC20 calcium, 0.472 mM
# Outline: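 Assay system: labelled regulated thin filaments / Timing: 15 min at 25 °C / Detection: fluorescence intensity of labelled filaments / Measure: fluorescence gain scaled between EC20 and EC100 calcium controls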
row,SMILES,activation
1,CCCCCCSc1ccc([C@@H]2[C@H]3C(=O)N(CC)C(=O)[C@H]3[C@]3(C(=O)OC)CCCCN23)cc1OC,6.92% (inactive)
2,COC(=O)c1cc(NC(=O)c2ccccc2)c(=O)oc1C/C=N\OCc1ccc(Cl)cc1Cl,3.6% (inactive)
3,COc1ccc(Cc2n[nH]c(=O)c3ccccc23)cc1OC,5.9% (inactive)
4,CC(=NNC(=O)c1ccncc1)c1ccc2ccccc2c1O,6.88% (inactive)
5,O=C(CSc1nc2cc(Cl)ccc2s1)c1cc2ccccc2o1,107% (active)
6,O=C(c1ccccn1)N(Cc1cccs1)C1(C(=O)NC2CCCCC2)CCCCC1,1.46% (inactive)
7,COc1ccc(-[n+]2c(C)cc(/C=C3\Sc4ccccc4N3C)cc2C)cc1,249% (active)
8,Fc1ccc(CNCc2ccc(Br)cc2)cc1,10.4% (inactive)
9,CCN1/C(=C\c2ccc3ccccc3[n+]2CC)Sc2cc(C)ccc21,57.9% (active)
10,CCN1CCN(Cc2c(O)ccc3c2O/C(=C\C=C\c2ccccc2)C3=O)CC1,65.3% (active)
11,COc1cccc2c1C(=O)c1c(O)c3c(c(O)c1C2=O)C[C@@](O)(C(=O)CO)C[C@@H]3O[C@H]1C[C@H](N)[C@H](O)[C@H](C)O1,3.66% (inactive)
12,CC(C)(ONC(=O)Nc1ccccc1Cl)C(=O)O,833% (active)
13,CCOc1ccccc1-c1c2cc(O)c(=O)cc-2oc2cc(O)c(O)cc12,8.3% (inactive)
14,CCOCCCNC(=S)NCCCNc1nc2c(C)cc(C)cc2cc1C#N,7.25% (inactive)
15,N#CC1=C(N)OC2=C(CC/C2=C\c2ccccc2Cl)C1c1ccccc1Cl (stereo not given),317% (active)
16,Cn1cc(/C=C2\SC(=S)N(NC(=O)c3cccc(Cl)c3)C2=O)c2ccccc21,52.1% (active)
17,COc1cccc2c1C(=O)c1c(O)c3c(c(O)c1C2=O)CC(O)(C(C)=O)CC3OC1CC(O)C(O)C(C)O1 (stereo not given),75.5% (active)
18,CN(N=Nc1nc[nH]c1C(=O)NN)C1CCCCC1,12.9% (active)
19,CC(=O)Nc1ccc(Nc2cc(N(C)C)c3nonc3c2[N+](=O)[O-])cc1,99.2% (active)
20,CCn1cc(/C=C/C(=O)Nc2c(C)nn(Cc3ccccc3C)c2C)cn1,7.35% (inactive)
21,COc1ccc(Sc2ccc(-c3nc4cnccn4c3NC3CCCCC3)cc2OC)cc1,3.89% (inactive)
22,CC(=O)c1cccc(Nc2cc(C)nc3ccc(C)cc23)c1,25.6% (active)
23,COc1ccc(CNC(=O)c2sc(=S)n(-c3ccccc3)c2N)cc1,64.8% (active)
24,COc1ccc(S(=O)(=O)N(CC(C)C)C2CCS(=O)(=O)C2)cc1OC (stereo not given),17.1% (active)
25,O=C(NCC1CC1)Nc1cccc(Cl)c1,2.84% (inactive)
